From ChEMBL document CHEMBL1177716, “Kinesin spindle protein (KSP) inhibitors with 2,3-fused indole scaffolds” (J Med Chem, 2010) come the findings set out here.

The source made the active and inactive calls. The rule behind the calls is not given here.

The subject of one assay is HeLa. Nature of the assay: Cytotoxicity against human HeLa cells after 48 hrs […]. In kind it is functional, cell-based. The note with it: Homo sapiens, HeLa, 48 h.
In assay [1] the target is Centromere-associated protein E (Homo sapiens) (UniProt Q02224). Put plainly: Inhibition of CENP-E ATPase activity at 20 uM.
For a further assay, the system named is Nucleic Acid. Nature of the assay: Induction of supercoiled DNA relaxation after 20 mins by agarose gel electrophoresis analysis. In kind it is nucleic-acid assay.
For assay [2], the target named is T1, Chromosome-associated kinesin KIF4A (Homo sapiens) (UniProt O95239).
T1 sequence (whole entry): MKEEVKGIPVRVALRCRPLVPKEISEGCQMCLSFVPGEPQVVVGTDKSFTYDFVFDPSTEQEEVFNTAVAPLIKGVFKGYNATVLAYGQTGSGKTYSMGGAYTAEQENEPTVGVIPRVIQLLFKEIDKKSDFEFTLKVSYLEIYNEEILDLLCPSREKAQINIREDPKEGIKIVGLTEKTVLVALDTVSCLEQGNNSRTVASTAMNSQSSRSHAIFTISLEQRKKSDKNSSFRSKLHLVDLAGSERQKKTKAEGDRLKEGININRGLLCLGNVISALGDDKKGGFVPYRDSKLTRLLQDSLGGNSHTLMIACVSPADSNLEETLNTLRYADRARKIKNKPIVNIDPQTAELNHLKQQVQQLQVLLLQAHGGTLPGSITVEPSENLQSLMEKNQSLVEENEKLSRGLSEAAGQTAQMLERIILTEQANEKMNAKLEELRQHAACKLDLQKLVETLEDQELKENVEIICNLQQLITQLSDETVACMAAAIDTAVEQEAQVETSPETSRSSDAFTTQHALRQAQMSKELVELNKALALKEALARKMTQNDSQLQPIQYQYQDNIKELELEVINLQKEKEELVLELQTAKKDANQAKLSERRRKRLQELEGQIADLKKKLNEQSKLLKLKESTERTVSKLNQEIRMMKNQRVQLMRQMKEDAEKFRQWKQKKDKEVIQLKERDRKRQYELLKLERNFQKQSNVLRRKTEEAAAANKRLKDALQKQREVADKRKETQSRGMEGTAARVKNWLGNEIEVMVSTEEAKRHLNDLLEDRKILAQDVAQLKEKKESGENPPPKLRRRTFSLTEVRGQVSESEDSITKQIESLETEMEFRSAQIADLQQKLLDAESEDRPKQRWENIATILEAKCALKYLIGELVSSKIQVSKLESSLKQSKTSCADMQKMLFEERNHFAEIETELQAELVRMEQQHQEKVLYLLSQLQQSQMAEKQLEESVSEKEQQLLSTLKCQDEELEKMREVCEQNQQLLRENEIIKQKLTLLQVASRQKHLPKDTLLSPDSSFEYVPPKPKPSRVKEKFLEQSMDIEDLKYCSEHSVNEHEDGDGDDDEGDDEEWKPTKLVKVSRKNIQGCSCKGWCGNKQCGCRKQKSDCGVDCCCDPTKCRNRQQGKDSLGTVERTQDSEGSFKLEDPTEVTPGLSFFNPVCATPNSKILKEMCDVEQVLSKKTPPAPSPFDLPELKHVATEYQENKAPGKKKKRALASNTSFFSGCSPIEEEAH
Put plainly: Inhibition of KIF-4 ATPase activity at 20 uM.

The species entered for assay [3] is Sus scrofa. Nature of the assay: Inhibition of pig brain topoisomerase 1-mediated supercoiled DNA relaxation after 20 mins by agarose gel electrophoresis analysis. The method in brief:
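Supercoiled DNA was incubated with topo I, with or without test compound. Gel lanes included supercoiled DNA alone, DNA plus enzyme without compound, and DNA plus enzyme with camptothecin as the reference inhibitor.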

In assay [4] the target is T2, Kinesin-like protein KIF22 (Homo sapiens) (UniProt Q14807).
T2 sequence (whole entry): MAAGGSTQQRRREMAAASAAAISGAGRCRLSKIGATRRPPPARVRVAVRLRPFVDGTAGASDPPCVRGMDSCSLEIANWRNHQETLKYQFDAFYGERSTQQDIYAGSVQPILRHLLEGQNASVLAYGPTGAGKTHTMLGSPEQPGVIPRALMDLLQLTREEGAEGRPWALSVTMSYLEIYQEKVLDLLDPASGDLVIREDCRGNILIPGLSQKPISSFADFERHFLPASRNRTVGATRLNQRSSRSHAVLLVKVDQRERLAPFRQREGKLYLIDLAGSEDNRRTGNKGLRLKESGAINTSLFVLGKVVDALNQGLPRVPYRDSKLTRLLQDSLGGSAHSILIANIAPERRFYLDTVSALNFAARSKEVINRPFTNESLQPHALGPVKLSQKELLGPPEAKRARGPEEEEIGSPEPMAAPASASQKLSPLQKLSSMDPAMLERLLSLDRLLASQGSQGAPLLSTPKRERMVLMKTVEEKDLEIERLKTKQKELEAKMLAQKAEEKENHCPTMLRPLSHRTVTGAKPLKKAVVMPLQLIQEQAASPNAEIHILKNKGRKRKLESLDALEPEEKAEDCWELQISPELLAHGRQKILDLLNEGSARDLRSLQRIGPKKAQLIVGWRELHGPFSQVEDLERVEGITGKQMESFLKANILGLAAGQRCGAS
Nature of the assay: Inhibition of Kid ATPase activity at 20 uM.

The species named for assay [5] is Sus scrofa. Nature of the assay: Inhibition of pig brain topoisomerase 2-mediated supercoiled DNA relaxation after 20 mins by agarose gel electrophoresis analysis. The method in brief:
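Supercoiled DNA was incubated with topo II, with or without test compound. Gel lanes included supercoiled DNA alone, DNA plus enzyme without compound, and DNA plus enzyme with AMSA as the reference inhibitor.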

Centromere-associated protein E (Homo sapiens), sequence (Q02224 whole entry): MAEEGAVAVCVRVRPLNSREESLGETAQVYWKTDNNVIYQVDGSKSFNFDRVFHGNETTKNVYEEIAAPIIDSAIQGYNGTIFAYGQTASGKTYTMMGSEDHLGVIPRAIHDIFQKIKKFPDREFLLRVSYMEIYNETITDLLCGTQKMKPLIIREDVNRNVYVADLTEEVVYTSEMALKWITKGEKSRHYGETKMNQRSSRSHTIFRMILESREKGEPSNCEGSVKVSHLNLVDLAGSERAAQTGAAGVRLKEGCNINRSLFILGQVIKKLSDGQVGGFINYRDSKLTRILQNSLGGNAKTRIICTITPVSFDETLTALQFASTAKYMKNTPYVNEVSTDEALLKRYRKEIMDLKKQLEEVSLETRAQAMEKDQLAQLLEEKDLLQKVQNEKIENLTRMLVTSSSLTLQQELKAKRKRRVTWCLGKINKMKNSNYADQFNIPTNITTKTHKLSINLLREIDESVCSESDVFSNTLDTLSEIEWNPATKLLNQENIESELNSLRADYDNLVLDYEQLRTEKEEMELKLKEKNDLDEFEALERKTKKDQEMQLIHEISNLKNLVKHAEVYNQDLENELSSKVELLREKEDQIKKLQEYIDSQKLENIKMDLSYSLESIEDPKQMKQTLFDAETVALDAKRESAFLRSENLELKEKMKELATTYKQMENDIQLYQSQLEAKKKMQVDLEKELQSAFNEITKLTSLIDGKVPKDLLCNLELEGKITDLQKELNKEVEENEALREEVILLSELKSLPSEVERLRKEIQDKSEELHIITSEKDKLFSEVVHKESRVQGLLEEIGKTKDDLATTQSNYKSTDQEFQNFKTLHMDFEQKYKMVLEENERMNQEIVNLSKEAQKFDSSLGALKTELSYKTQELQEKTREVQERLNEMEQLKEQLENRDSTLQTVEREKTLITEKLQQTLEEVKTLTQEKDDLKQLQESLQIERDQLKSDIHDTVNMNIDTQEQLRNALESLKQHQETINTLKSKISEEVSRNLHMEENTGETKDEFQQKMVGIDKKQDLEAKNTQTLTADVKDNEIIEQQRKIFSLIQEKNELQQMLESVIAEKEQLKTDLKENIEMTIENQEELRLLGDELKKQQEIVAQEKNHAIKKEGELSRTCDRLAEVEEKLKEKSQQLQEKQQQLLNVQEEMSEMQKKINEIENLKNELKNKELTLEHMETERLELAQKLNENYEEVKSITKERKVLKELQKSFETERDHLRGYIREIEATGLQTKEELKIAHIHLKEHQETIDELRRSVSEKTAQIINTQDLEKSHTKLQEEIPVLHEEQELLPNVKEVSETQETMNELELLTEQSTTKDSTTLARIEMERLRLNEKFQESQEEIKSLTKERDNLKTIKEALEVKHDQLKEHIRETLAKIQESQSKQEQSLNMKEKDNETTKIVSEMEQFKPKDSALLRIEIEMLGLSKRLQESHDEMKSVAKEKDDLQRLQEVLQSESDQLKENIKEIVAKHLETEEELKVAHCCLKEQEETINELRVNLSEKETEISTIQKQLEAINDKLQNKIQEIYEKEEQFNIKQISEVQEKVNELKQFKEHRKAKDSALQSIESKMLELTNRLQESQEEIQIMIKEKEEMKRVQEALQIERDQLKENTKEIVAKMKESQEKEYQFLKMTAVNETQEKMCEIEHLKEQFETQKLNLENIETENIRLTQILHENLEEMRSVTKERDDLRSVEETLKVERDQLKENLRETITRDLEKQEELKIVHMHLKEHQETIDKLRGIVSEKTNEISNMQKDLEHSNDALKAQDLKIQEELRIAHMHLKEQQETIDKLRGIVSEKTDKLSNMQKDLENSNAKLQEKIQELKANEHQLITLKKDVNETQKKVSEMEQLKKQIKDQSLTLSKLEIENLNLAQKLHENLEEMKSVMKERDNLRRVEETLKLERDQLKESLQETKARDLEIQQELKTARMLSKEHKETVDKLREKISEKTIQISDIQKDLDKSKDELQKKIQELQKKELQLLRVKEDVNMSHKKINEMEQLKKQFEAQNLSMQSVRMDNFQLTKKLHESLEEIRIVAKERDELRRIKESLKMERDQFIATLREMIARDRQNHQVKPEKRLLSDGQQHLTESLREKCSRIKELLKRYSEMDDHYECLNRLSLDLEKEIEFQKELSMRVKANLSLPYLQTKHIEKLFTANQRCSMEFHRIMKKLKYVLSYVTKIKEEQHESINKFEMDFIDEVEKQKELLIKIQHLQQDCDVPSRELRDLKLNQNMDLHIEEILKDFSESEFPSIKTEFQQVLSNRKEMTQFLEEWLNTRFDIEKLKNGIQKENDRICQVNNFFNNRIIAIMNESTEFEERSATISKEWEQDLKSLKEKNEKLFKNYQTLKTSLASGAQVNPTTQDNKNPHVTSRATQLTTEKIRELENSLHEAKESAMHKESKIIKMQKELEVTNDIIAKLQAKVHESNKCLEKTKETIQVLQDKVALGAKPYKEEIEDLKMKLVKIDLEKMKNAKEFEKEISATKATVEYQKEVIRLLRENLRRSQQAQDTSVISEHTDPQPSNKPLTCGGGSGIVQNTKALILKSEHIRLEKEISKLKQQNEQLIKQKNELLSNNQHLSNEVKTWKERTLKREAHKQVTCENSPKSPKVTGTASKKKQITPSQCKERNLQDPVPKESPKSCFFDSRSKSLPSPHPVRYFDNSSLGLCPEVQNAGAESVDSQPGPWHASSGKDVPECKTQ

Broadly, the IC50 is the concentration needed to halve the response being measured. With `FC(F)(F)c1ccc2[nH]c3ccccc3c2c1`, the IC50 with HeLa was 14 µM. Further, the inhibition entry (in assay [1]; in assay [2]; in the assay listed under Sus scrofa [3]; in assay [4]; in the assay listed under Sus scrofa [5]) was “inactive” throughout. Moreover, the result in the assay on Nucleic Acid was inactive.
`CC(C)(C)c1ccc2c(c1)[nH]c1ccccc12`: the midpoint of inhibition in the assay on HeLa, the IC50, lay at 40 µM. Besides, the inhibition entry (in assay [1]; in assay [2]; in the assay filed under Sus scrofa [3]; in assay [4]; in the assay listed under Sus scrofa [5]) was “inactive” throughout. Also, the result in the assay on Nucleic Acid was inactive.
`FC(F)(F)c1ccc2c(c1)[nH]c1ccccc12` returned a concentration for half-maximal inhibition (IC50) in the assay on HeLa of 11 µM. Moreover, the inhibition result (in assay [1]; in assay [2]; in the assay listed under Sus scrofa [3]; in assay [4]; in the assay listed under Sus scrofa [5]) was “inactive” in each case. The outcome in the assay on Nucleic Acid was inactive.
